Calls of active or inactive are those of the source. The rule behind the calls is not given here.
How the values were obtained:
[1] = target: Insulin-like growth factor 1 receptor (Homo sapiens) (UniProt P08069); experiment: Inhibition of recombinant IGF1R catalytic domain in presence of 1 uM radiolabeled ATP
How it was run: (§1)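 Radiometric enzymatic assay run by a contract lab (Reaction Biology) on the recombinant catalytic domain of each kinase, with radiolabeled ATP at 1 μM. IC50 taken from a 10-dose response.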

[2] = target: Proto-oncogene tyrosine-protein kinase Src (Homo sapiens, UniProt P12931); experiment: Inhibition of recombinant Src catalytic domain in presence of 1 uM radiolabeled ATP; how it was run: as §1
[3] = target: T1, Ephrin type-B receptor 4 (Homo sapiens, UniProt P54760); experiment: Inhibition of EphB4 in presence of 1 uM radiolabeled ATP; how it was run: as §1
T1 sequence (P54760 whole entry): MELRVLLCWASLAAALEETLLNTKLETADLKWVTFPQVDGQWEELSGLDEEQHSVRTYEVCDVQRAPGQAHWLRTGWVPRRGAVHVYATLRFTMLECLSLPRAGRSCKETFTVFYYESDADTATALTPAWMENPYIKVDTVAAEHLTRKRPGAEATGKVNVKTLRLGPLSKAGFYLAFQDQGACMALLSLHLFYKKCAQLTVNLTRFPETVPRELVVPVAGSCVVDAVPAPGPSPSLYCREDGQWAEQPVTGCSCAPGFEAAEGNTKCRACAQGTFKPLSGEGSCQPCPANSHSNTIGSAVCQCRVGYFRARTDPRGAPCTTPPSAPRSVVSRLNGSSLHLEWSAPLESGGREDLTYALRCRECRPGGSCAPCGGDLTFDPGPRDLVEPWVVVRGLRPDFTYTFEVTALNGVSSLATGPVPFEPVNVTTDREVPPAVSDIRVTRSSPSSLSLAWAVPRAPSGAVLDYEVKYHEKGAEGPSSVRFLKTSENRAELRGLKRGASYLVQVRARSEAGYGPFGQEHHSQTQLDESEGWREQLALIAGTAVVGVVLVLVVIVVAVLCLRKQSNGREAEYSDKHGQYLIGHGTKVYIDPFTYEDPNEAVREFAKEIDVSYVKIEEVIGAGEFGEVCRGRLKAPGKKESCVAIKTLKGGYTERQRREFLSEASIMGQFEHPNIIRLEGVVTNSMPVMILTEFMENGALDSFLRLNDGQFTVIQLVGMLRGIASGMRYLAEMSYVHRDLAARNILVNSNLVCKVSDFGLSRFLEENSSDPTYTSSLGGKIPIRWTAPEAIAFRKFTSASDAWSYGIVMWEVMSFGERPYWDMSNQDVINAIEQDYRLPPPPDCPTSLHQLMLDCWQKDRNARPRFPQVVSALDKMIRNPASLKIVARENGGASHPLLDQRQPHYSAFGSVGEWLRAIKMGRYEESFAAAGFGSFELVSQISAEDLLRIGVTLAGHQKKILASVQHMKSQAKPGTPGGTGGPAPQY

[4] = target: Tyrosine-protein kinase ABL1 (Homo sapiens, UniProt P00519); experiment: Inhibition of recombinant Abl1 catalytic domain in presence of 1 uM radiolabeled ATP; how it was run: as §1
[5] = target: Tyrosine-protein kinase Lck (Homo sapiens, UniProt P06239); experiment: Inhibition of recombinant Lck catalytic domain in presence of 1 uM radiolabeled ATP; how it was run: as §1
[6] = target: T1, Ephrin type-B receptor 4; experiment: Inhibition of EphB4 by FRET assay in presence of 30 uM ATP
How it was run: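 In-house FRET enzymatic assay of EphB4 using a commercial EphB4 kit, ATP 30 μM. IC50 derived from concentration-response.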

[7] = target: Epidermal growth factor receptor (Homo sapiens, UniProt P00533); experiment: Inhibition of recombinant EGFR catalytic domain in presence of 1 uM radiolabeled ATP; how it was run: as §1
[8] = target: T1, Ephrin type-B receptor 4; experiment: Inhibition of human full length EphB4 expressed in MEF cells assessed as inhibition of human ephrin B2/FC chimera-stimulated receptor autophosphorylation; assay type: cell-based
How it was run: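 Cellular EphB4 phosphorylation assay run by a contract lab (ProQinase) in murine embryonal fibroblasts (MEF) expressing exogenous full-length human EphB4. Cells were stimulated 2 h with human Ephrin-B2/Fc chimera to induce receptor tyrosine autophosphorylation. Read-out is inhibition of that autophosphorylation.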

[9] = target: T2, Ephrin type-B receptor 4 (Homo sapiens) (UniProt P54760); experiment: Inhibition of EphB4 at 30 uM in presence of 30 uM ATP
T2 sequence (whole entry): T1 sequence (P54760 whole entry)
How it was run: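 EphB4 kinase, FRET enzymatic assay run in house with a commercial EphB4 assay kit. ATP at 30 μM, compound at 30 μM. Read-out is percent inhibition at that single concentration.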

Tyrosine-protein kinase Lck, sequence (P06239 whole entry, the tested form may be a part): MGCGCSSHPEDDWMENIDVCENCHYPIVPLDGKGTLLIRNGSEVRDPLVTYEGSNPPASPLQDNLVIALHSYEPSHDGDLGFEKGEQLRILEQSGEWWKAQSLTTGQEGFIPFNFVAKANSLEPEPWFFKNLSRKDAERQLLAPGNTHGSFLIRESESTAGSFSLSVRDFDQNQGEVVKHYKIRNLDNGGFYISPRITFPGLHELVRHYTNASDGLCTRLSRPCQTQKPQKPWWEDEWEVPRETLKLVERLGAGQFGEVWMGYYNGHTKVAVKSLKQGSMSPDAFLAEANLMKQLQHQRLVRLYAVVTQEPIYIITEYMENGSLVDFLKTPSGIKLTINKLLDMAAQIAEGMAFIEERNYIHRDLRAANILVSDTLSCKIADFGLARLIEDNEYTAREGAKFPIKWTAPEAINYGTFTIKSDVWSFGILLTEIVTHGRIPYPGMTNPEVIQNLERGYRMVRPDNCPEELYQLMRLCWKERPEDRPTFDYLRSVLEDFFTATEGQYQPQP
Insulin-like growth factor 1 receptor (Homo sapiens), sequence (P08069 31-736 limits assumed): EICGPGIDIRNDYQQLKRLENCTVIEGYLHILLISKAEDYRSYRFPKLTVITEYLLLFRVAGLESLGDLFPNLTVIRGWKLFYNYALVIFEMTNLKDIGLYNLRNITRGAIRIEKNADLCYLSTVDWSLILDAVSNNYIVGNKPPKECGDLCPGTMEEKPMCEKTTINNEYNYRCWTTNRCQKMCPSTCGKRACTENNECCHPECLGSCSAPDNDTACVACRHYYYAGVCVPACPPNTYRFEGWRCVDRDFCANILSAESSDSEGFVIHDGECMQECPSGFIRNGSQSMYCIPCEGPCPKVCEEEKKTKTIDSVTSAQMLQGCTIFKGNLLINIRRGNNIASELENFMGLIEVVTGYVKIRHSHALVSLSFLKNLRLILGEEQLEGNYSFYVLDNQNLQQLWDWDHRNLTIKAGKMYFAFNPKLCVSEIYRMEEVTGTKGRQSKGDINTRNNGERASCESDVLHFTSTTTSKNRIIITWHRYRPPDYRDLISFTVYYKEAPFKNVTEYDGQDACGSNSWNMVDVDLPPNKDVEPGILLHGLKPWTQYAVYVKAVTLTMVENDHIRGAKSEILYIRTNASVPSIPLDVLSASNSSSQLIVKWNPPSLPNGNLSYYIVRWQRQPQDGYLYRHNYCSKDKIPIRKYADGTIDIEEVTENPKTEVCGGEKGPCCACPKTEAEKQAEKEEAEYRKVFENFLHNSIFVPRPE
Insulin-like growth factor 1 receptor (Homo sapiens), sequence (P08069 741-1367 limits assumed): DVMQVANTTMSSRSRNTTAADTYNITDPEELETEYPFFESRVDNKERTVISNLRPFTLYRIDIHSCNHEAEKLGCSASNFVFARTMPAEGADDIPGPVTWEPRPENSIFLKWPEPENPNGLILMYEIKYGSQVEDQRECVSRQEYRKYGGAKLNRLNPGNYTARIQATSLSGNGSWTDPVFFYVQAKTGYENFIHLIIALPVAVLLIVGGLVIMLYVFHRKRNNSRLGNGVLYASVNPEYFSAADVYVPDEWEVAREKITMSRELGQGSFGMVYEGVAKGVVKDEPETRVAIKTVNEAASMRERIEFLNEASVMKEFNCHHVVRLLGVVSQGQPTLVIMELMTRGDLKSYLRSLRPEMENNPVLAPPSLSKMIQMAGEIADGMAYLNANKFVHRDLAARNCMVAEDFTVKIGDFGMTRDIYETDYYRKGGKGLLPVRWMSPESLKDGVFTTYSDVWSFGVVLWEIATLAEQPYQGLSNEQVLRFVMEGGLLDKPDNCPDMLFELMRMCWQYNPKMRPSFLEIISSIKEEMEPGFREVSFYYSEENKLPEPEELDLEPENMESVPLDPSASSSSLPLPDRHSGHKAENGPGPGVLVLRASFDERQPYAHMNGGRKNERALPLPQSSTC
Proto-oncogene tyrosine-protein kinase Src, sequence (P12931 2-536 limits assumed): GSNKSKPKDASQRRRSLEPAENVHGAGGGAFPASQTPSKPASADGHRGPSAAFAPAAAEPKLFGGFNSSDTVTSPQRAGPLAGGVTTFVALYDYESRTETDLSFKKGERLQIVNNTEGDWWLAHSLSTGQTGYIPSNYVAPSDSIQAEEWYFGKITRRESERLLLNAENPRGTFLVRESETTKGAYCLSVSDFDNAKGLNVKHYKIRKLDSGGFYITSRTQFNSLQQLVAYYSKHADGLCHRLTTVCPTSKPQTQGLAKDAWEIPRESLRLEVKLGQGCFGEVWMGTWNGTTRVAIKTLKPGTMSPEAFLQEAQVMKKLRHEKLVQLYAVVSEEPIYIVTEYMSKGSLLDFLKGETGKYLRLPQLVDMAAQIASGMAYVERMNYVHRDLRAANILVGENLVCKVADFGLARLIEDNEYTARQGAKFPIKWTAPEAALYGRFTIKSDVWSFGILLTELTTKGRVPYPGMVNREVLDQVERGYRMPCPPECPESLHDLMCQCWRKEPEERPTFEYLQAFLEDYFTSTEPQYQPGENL
Tyrosine-protein kinase ABL1, sequence (P00519 whole entry, the tested form may be a part): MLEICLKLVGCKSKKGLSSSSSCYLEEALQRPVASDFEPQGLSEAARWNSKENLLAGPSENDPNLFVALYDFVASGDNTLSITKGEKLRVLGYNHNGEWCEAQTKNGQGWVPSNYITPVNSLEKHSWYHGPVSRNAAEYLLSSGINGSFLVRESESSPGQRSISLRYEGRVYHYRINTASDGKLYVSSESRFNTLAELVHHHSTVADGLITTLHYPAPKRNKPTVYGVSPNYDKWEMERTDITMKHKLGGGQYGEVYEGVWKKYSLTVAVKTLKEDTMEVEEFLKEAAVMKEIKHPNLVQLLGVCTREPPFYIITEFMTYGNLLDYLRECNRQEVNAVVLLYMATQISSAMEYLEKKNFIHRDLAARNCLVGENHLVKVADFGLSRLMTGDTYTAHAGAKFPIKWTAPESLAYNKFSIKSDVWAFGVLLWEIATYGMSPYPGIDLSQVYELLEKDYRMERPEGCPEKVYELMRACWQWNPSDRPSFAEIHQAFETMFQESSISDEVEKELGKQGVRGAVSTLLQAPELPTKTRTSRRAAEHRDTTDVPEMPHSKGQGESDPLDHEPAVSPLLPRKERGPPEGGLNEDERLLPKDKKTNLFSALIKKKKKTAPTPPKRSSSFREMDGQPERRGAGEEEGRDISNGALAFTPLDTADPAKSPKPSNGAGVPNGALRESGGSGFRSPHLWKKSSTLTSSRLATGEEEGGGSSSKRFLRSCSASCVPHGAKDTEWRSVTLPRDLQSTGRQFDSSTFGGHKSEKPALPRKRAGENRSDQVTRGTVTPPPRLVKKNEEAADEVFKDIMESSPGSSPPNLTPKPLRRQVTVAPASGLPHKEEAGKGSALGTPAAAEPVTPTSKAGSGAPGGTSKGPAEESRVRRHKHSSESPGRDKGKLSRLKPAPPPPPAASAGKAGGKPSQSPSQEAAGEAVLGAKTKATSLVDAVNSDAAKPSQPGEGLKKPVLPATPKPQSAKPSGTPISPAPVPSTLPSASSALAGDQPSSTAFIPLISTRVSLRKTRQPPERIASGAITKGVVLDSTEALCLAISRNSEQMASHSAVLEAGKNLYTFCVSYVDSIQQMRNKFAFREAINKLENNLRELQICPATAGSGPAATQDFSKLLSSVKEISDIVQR
Epidermal growth factor receptor, sequence (P00533 whole entry, the tested form may be a part): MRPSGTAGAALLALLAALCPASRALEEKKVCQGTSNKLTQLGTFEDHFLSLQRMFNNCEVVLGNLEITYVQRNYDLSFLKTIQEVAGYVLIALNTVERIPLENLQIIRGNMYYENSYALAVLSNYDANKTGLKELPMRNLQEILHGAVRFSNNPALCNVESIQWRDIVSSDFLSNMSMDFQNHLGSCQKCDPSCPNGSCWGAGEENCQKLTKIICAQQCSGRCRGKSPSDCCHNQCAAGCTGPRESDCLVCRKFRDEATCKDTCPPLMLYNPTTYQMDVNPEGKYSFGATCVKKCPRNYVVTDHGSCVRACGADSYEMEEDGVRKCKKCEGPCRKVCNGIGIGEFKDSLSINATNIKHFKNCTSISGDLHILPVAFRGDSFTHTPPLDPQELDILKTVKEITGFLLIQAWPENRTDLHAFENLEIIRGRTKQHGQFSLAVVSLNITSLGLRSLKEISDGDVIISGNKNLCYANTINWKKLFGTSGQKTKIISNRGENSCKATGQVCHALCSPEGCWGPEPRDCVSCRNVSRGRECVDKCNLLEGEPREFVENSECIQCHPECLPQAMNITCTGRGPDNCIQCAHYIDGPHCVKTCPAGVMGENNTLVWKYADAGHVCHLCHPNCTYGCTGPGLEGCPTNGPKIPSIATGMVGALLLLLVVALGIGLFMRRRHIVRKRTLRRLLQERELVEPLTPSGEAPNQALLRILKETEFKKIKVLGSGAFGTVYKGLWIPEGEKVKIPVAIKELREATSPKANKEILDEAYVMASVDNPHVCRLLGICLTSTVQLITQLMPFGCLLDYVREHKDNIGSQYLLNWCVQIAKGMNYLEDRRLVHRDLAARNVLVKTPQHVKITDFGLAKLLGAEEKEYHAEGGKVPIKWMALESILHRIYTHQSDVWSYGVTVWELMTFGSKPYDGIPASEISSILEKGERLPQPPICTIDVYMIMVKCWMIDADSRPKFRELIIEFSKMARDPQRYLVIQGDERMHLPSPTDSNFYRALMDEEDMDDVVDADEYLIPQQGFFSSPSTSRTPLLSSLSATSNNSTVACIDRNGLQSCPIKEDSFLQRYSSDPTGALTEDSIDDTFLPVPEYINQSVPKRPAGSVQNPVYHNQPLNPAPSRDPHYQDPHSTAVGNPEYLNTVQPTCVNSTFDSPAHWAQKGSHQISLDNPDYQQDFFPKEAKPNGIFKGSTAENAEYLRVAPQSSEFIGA

IC50 [3] | inhibition [9] | SMILES | other results
0.16 µM |  | Cc1ccc(O)cc1-n1c(=O)c2c(c3c(N)ncnc31)CCCC2 | inhibition [1]: inactive; IC50 [2]: 0.338 µM; IC50 [4]: 0.864 µM; IC50 [5]: 1.38 µM; IC50 [6]: 0.3 µM; IC50 [7]: 1.62 µM; IC50 [8]: 0.93 µM
 | 37% | COc1ccc(-n2c(=O)c3c(c4c(N)ncnc42)CCCC3)cc1 | 
8.4 µM | 48% | Cc1ccccc1-n1c(=O)c2c(c3c(N)ncnc31)CCCC2 | 
 | 5% | COc1ccccc1-n1c(=O)c2c(c3c(N)ncnc31)CCCC2 | 
 | 0% | COc1ccccc1-n1c(=O)c2c(c3c(N)ncnc31)CC(C)(C)OC2 | 
14.3 µM | 38% | COc1cccc(-n2c(=O)c3c(c4c(N)ncnc42)CC(C)(C)OC3)c1 | 
5.2 µM | 75% | COc1cccc(-n2c(=O)c3c(c4c(N)ncnc42)CCCC3)c1 | IC50 [6]: 9.4 µM
